Experimental data of several laboratories.
Compare with care: the assays were run in different laboratories.
PIK3C3: Phosphatidylinositol 3-kinase catalytic subunit type 3 (PIK3C3, Homo sapiens, UniProt Q8NEB9)
TYR: Tyrosinase (TYR, Homo sapiens, UniProt P14679)
Si: Sucrase-isomaltase, intestinal (Si, Rattus norvegicus, UniProt P23739)
ESR1: Estrogen receptor (ESR1, Homo sapiens, UniProt P03372)

Compound | target | effect on | mode | method | cell line | tested at | inhibition [%]
CS(=O)(=O)Nc1cccc(-c2csc(NC(=O)CSc3nc4nccnc4c(=O)n3CCc3ccccc3)n2)c1 | PIK3C3 | enzyme activity | inhibitor | – | – | 10 µM | 9
Ic1cccc2cnccc12 | NAD(+) hydrolase SARM1 (SARM1, Homo sapiens, UniProt Q6SZW1) | enzyme activity | inhibitor | – | – | 10 µM | 100
Cc1ccc(C(C)C)cc1NC(=O)COC(=O)/C=C/c1ccc(O)cc1 | TYR | enzyme activity | inhibitor | – | – | 50 µg/mL | 55.8
O=c1c(O[C@@H]2O[C@@H](CO)[C@H](O)[C@H]2O)c(-c2ccc(O)c(O)c2)oc2cc(O)cc(O)c12 | Si | enzyme activity | inhibitor | – | – | 25 µg/mL | 28.6
Oc1cccc(Nc2nc(-c3ccc(F)cc3F)cs2)c1 | ESR1 | cell-free assay | – | – | – | 10 µM | 11.2
Cn1cnc(Br)c1C1=CN(c2ncnc3[nH]cnc23)CCS1 | cAMP-dependent protein kinase catalytic subunit beta (PRKACB, Homo sapiens, UniProt P22694) | enzyme activity | inhibitor | radiometric | – | 2 µM | 91.3
Cc1ccc(C(C)C)cc1NC(=O)COC(=O)c1cccc(O)c1 | TYR | enzyme activity | inhibitor | – | – | 50 µg/mL | 61.2
CNc1cc(Oc2cc(C(=O)Nc3cc(N4CCN(C)CC4)cc(C(F)(F)F)c3)ccc2C)ncn1 | Serine/threonine-protein kinase SMG1 (SMG1, Homo sapiens, UniProt Q96Q15) | target engagement in cells | inhibitor | chemoproteomics | Huh-7 | 1 µM | -15.7
CCCNc1nc2ccccc2n1Cc1ccc(Cl)cc1 | Alpha-2C adrenergic receptor (ADRA2C, Homo sapiens, UniProt P18825) | ligand displacement | – | – | – | 10 µM | 84.8
Cc1ccc(C(C)C)cc1NC(=O)COC(=O)/C=C/c1ccc(Cl)cc1 | TYR | enzyme activity | inhibitor | – | – | 50 µg/mL | 57.4
O=c1c(O[C@@H]2O[C@H](CO)[C@@H](O)[C@H](O)[C@H]2O)c(-c2ccc(O)c(O)c2)oc2cc(O)cc(O)c12 | Si | enzyme activity | inhibitor | – | – | 200 µg/mL | 61.4
Cc1ccc(C(C)C)cc1NC(=O)COC(=O)c1ccc(O)c(O)c1 | TYR | enzyme activity | inhibitor | – | – | 50 µg/mL | 56.9
O=C(CSc1nc2nccnc2c(=O)n1CCc1ccccc1)Nc1nccs1 | PIK3C3 | enzyme activity | inhibitor | – | – | 10 µM | 28
CCN(CC)c1ccc(C2=NNC(=O)CC2C)cc1[N+](=O)[O-] (stereo not shown) | cGMP-inhibited 3',5'-cyclic phosphodiesterase 3A (PDE3A, Homo sapiens, UniProt Q14432) | enzyme activity | inhibitor | – | – | 0.1 µM | 95
O=C1OC[C@H]2OC(=O)c3cc(O)c(O)c(O)c3-c3c(O)c(O)c(O)c4c3C(=O)O[C@H]([C@H]3OC(=O)c5c-4c(O)c(O)c(O)c5[C@H]3O)[C@@H]2OC(=O)c2cc(O)c(O)c(O)c2-c2c1cc(O)c(O)c2O | Si | enzyme activity | inhibitor | – | – | 50 µg/mL | 28.4
CN(C)C1CCN(CC#Cc2nn(C3CCCC3)c3nc(NCc4ccccc4)ncc23)C1 (stereo not shown) | Leucine-rich repeat serine/threonine-protein kinase 2 (LRRK2, Homo sapiens, UniProt Q5S007) | enzyme activity | inhibitor | FRET | – | 1 µM | 0
Cc1ccc(Nc2nccc(N(C)c3ccc4c(C)n(C)nc4c3)n2)cc1S(N)(=O)=O | Mitogen-activated protein kinase 14 (MAPK14, Homo sapiens, UniProt Q16539) | enzyme activity | inhibitor | – | – | 10 µM | 62
COc1cc(Cl)c(C(=O)N[C@@H](CN[C@H]2CC[C@@H](N)CC2)Cc2ccc(C#N)cc2)cc1-c1ccc(CN[C@H](C)c2ccc(C)cc2)o1 | P2Y purinoceptor 2 (P2RY2, Homo sapiens, UniProt P41231) | calcium signal | antagonist | – | – | 10 µM | -25
O=C(c1ccc(Cl)cc1)N(Cc1ccccc1)C1CCCCC1 | ESR1 | cell-free assay | – | – | – | 10 µM | -2.9
CN1CC(Oc2cnc(C#N)cc2-c2ccn3nc(NC(=O)C4CC4)cc3c2)C1 | Eukaryotic translation initiation factor 2-alpha kinase 1 (EIF2AK1, Homo sapiens, UniProt Q9BQI3) | enzyme activity | inhibitor | – | – | 1 µM | -8
CNC(=O)c1cc(Oc2ccc(NC(=O)Nc3ccc(Cl)c(C(F)(F)F)c3)cc2)ccn1 | Mitogen-activated protein kinase 14 (MAPK14, Homo sapiens, UniProt Q16539, T106M) | enzyme activity | inhibitor | – | – | 0.3 µM | 59
COc1cc(NC(C)=O)c(Cl)cc1C(=O)Nc1nccs1 | ESR1 | cell-free assay | – | – | – | 10 µM | 1.4
O=C(Nc1ccc(S(=O)(=O)N2CCC(Cl)CC2)cc1)c1ccc([N+](=O)[O-])o1 | ESR1 | ligand displacement | – | radioligand | – | 10 µM | 0
O=C(c1ccc(F)cc1)N(Cc1ccccc1)C1CCCCC1 | Interleukin-1 receptor type 1 (IL1R1, Homo sapiens, UniProt P14778) | cell-free assay | – | – | – | 10 µM | 14
CCN(Cc1ccccc1C(F)(F)F)C(=O)C1CCN(S(=O)(=O)c2ccc3[nH]ncc3c2)CC1 | ESR1 | ligand displacement | – | radioligand | – | 10 µM | 8
